Assay results as given in ChEMBL document CHEMBL1135607, “1-Benzyl-3-(5'-hydroxymethyl-2'-furyl)indazole (YC-1) derivatives as novel inhibitors against sodium nitroprusside-induced apoptosis” (2002).

Organism: Rattus norvegicus
Experiment: Effect on the survival of rat aortic smooth muscle cells
Format: functional
Parameters: concentration or dose not given beside the values
In short: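 Rat aortic smooth muscle cells in culture, pretreated 30 min with test compound at 30 μM, then vehicle or sodium nitroprusside (1 mM) added for another 24 h. Viability read by MTT assay and TUNEL.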

Molecule | Cell survival [%]
CCN(CC)Cc1ccc(-c2nn(Cc3ccccc3)c3ccccc23)o1 | 39.7
Cc1ccc(-c2nn(Cc3ccccc3)c3ccccc23)o1 | 31.1
COC(=O)c1ccc(-c2nn(Cc3ccccc3)c3ccccc23)o1 | 78
OCc1ccc(-c2nn(Cc3ccccc3)c3ccccc23)o1 | 94.7
COCc1ccc(-c2nn(Cc3ccccc3)c3ccccc23)o1 | 93.2
COc1ccc2c(-c3ccc(CO)o3)nn(Cc3ccccc3)c2c1 | 84.5
SODIUM NITROPRUSSIDE | 41.3
CNCc1ccc(-c2nn(Cc3ccccc3)c3ccccc23)o1 | 57.2
OCc1ccc(-c2nn(Cc3ccccc3)c3cc4c(cc23)OCO4)o1 | 75.8
OCc1ccc(-c2nn(Cc3ccccc3)c3cc(F)ccc23)o1 | 83.3
OCc1ccc(-c2nn(-c3ccccc3)c3ccccc23)o1 | 93.9
